The values below come from PMC3580291 (Cell Calcium, 2013).

What is called IC50 is the point on the concentration scale where inhibition reaches its midpoint. Broadly, the inhibition is the drop in the measured response relative to a control, in per cent.

The target of one assay is STIM1/Orai1 currents (Homo sapiens, UniProt Q96D31). The assay is described as follows: whole-cell patch-clamp of STIM1-mediated Orai1 currents in HEK293 cells. It is filed as cell-based. The following applies: for inhibition of maximally activated STIM1/Orai1 currents: whole cell inward current at −74 mV, HEK293; for kinetics of Orai1 current inhibition, slower than La^3+: relative to La^3+; for recovery of Orai1 currents upon wash-out: after full block by 10 μM, 4–5 min wash-out with 10 mM Ca^2+ solution. Put shortly:
(§1)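 HEK293 cells transfected with CFP-STIM1 plus YFP-Orai construct and recorded 24 h later. Whole-cell patch clamp at 20–24 °C with passive store depletion via a pipette containing (mM) 145 Cs methanesulfonate, 20 EGTA, 3.5 MgCl2, 8 NaCl, 10 HEPES, pH 7.2. Bath contained 10 mM CaCl2, pH 7.4. Ramps from −90 to +90 mV over 1 s, every 5 s, from 0 mV holding. Inward current taken at −74 mV. Leak correction used the initial trace or post-10 μM La3+ trace.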
Background: In patch-clamp work, channel activity is measured electrically.

Another assay relates to CRAC currents. The following applies: cited from earlier work.
The test system of a further assay is Orai2. The following applies: high concentrations (50 μM), compared with Orai1; cited from earlier work.
Another assay has as its system Orai1 currents. The following applies: cited from earlier work.
The subject of another assay is Orai3. The following applies: cited from earlier work.
In assay [1] the test system is interleukin-2 (IL-2) production in lymphocytes. The following applies: cited from earlier work.
Assay [2] concerns CRAC/SOC currents in RBL cells. The following applies: 30 μM; cited from earlier work.
In another assay the target is STIM1/Orai3 currents (Homo sapiens, UniProt Q9BRQ5). The assay is described as follows: whole-cell patch-clamp of STIM1-mediated Orai3 currents in HEK293 cells. The following applies: for inhibition of maximally activated STIM1/Orai3 currents: 10 μM, whole cell inward current at −74 mV, HEK293; for recovery of Orai3 currents upon wash-out: after full block by 10 μM, 4–5 min wash-out with 10 mM Ca^2+ solution. It is filed as cell-based. Put shortly:
as §1

A further assay deals with CaV1.2 (L-type) (Homo sapiens, UniProt Q13936). The assay is described as follows: selectivity profile, over-expressed ion channel. The class given is cell-based. The following applies: Activity (IC50), antagonistic action; Human CaV1.2 (L-type).
For assay [3], the target named is CFP-STIM1/YFP-STIM1 oligomerization (Homo sapiens, UniProt Q13586). The assay is described as follows: confocal FRET microscopy of STIM1 oligomerization. It is filed as cell-based. The following applies: 10 μM applied 5 min before store-depletion with 2 μM thapsigargin. The method in brief:
(§2)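 HEK293 cells transfected with CFP/YFP-tagged STIM1 and/or Orai1 and imaged 24 h later by confocal FRET microscopy with 457/488/514 nm laser lines. CFP, FRET and YFP images used about 900–1500 ms illumination. Crosstalk and cross-excitation factors were set per construct daily. Pixelwise corrected FRET (NFRET) was computed after background subtraction, limited to CFP:YFP molar ratio 1:10–10:1. Data given as mean ± S.E.M.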

The test system of the next assay is human lung mast cells. The following applies: 3 μM; cited from earlier work.
The target in a further assay is rat-TRPV6 channels (Rattus norvegicus, UniProt Q9R186). The assay is described as follows: whole-cell patch-clamp of TRPV6 expressing HEK293 cells. The class given is cell-based. The following applies: 10 μM, −74 mV.
Chain of rat-TRPV6 channels (Q9R186 41-767): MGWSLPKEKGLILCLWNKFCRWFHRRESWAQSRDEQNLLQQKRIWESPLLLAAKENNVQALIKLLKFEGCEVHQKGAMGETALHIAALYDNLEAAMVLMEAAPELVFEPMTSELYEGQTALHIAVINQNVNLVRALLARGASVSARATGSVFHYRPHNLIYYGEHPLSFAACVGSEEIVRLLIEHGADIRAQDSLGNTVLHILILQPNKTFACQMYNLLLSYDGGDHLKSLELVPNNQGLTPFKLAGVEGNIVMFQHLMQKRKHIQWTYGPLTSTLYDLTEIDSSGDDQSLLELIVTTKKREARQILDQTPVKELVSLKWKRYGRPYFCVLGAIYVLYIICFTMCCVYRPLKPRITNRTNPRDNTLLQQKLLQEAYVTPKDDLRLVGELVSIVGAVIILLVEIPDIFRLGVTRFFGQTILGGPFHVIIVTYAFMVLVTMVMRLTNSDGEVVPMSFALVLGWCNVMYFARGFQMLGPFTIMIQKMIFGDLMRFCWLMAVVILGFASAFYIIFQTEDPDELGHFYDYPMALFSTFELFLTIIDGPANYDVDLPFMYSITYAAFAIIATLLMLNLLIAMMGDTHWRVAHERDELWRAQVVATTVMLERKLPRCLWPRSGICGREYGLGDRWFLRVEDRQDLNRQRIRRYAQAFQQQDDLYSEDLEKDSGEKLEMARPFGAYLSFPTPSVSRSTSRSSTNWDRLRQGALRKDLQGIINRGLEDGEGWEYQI
The next assay addresses L-type Ca^2+ channels (Homo sapiens, UniProt Q13936). The assay is described as follows: whole-cell patch-clamp of L-type Ca2+ channel expressing HEK293 cells. It is filed as cell-based. The following applies: 10 μM.
Assay [4] concerns the target 2-APB stimulated Orai3 currents (Homo sapiens, UniProt Q9BRQ5). The assay can be described thus: whole-cell patch-clamp of 2-APB stimulated Orai3 currents. The class given is cell-based.
The next assay relates to HEK293 cells. It is filed as cell-based.
Assay [5] has as its target STIM1-CFP/Orai1-YFP interaction (Homo sapiens, UniProt Q13586+Q96D31). The assay is described as follows: confocal FRET microscopy of STIM1/Orai1 coupling. The following applies: 10 μM after store-depletion by thapsigargin; HEK cells. It is filed as cell-based. Put shortly:
as §2

Assay [6] concerns endogenous CRAC channels of RBL-2H3 cells. The assay is described as follows: whole-cell patch-clamp of endogenous CRAC currents in RBL-2H3 cells. The following applies: 10 μM; passive store-depletion; −74 mV. The class given is cell-based, rat. Put shortly:
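RBL-2H3 cells grown in RPMI 1640 with 10% FBS, 1% penicillin–streptomycin and 1% L-glutamine at 37 °C, 5% CO2. Endogenous CRAC current activated by passive store depletion (20 mM EGTA pipette) in whole-cell mode. Inward current at −74 mV followed during perfusion of 10 μM test compound, with 10 μM La3+ as reference.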

A further assay has as its target STIM1/Orai1 E106D (Homo sapiens, UniProt Q96D31, E106D). The assay can be described thus: whole-cell patch-clamp of STIM1-activated Orai1 E106D pore mutant currents. The class given is cell-based. The method in brief:
as §1

Assay [7] concerns the target STIM1/Orai1 D110/112/114A (Homo sapiens, UniProt Q96D31, D110A/D112A/D114A). The class given is cell-based. The following applies: 10 μM.
For assay [8], the system named is STIM1 clustering in smooth muscle cells. The following applies: cited from earlier work.
The next assay has as its system RBL mast cells. The following applies: read-out: IC50 on RBL mast cells; cited from earlier work.

Where two headings read alike, the source gives them in different places. Bounds are passed on as bounds.

Chain of STIM1/Orai1 currents (Q96D31 whole entry): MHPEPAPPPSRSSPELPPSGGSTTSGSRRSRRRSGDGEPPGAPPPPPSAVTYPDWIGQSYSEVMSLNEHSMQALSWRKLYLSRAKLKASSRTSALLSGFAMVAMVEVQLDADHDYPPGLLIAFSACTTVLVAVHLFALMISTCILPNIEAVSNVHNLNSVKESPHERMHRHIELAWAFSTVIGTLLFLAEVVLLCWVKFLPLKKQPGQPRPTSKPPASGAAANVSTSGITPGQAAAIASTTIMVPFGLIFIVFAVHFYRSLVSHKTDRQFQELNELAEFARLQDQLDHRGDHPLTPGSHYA
Chain of STIM1/Orai1 currents (Q13586 23-685 partner): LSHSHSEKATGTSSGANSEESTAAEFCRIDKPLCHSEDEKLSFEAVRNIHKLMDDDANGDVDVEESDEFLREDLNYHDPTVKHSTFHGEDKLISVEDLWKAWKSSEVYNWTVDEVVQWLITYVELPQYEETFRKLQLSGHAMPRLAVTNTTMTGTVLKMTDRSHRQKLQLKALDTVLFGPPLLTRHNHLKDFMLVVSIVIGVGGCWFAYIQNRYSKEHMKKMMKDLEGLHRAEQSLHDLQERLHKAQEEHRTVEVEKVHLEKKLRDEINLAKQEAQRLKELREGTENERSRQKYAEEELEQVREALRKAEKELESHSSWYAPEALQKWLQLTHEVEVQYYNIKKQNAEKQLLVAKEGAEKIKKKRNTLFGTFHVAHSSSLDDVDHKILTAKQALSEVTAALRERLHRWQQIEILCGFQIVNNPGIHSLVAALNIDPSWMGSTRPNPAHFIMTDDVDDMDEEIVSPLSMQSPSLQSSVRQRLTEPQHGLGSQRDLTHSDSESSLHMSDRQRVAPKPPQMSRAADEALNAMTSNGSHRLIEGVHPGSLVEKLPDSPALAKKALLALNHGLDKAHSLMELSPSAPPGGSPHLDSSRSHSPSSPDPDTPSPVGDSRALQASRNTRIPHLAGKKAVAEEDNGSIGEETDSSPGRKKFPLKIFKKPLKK
Chain of STIM1/Orai1 E106D (Q96D31 whole entry E106D): as the sequence (Q96D31 whole entry) above, with E106D counted along it
Chain of STIM1/Orai1 E106D (Q13586 23-685 partner): as the sequence (Q13586 23-685 partner) above
Chain of STIM1-CFP/Orai1-YFP interaction (Q96D31 whole entry): as the sequence (Q96D31 whole entry) above
Chain of STIM1-CFP/Orai1-YFP interaction (Q13586 23-685): as the sequence (Q13586 23-685 partner) above
Chain of CFP-STIM1/YFP-STIM1 oligomerization (Q13586 23-685): as the sequence (Q13586 23-685 partner) above
Chain of CFP-STIM1/YFP-STIM1 oligomerization (Q13586 23-685): as the sequence (Q13586 23-685 partner) above
Chain of STIM1/Orai1 D110/112/114A (Q96D31 whole entry D110A/D112A/D114A): as the sequence (Q96D31 whole entry) above, with D110A, D112A, D114A counted along it
Chain of STIM1/Orai1 D110/112/114A (Q13586 23-685 partner): as the sequence (Q13586 23-685 partner) above

Turning to `NCCOB(c1ccccc1)c1ccccc1` [2-APB, 2-aminoethoxydiphenylborate], the “effect on STIM1/Orai1 currents” value on STIM1/Orai1 currents (75 μM) is given as “transient stimulation followed by a complete inhibition”. The “effect on CRAC currents” value in the assay on CRAC currents (concentrations higher than 10 μM) is listed as “completely blocked”; in the assay on CRAC currents (low concentrations (1–5 μM)) it was “enhanced”. For the same compound, in the assay on Orai2, the “effect on over-expressed Orai2” value is “less sensitive”. Moreover, the “effect on over-expressed Orai1” value in the assay on Orai1 currents (high concentrations (50 μM)) was “robust block”. The entries for the “effect on Orai1 currents” value with Orai1 currents (higher concentrations (>40 μM)) and in the assay with Orai1 currents (low concentrations (5 μM)) were “inhibit” and “enhance”, respectively. Further, the “effect on Orai3 currents” value in the assay on Orai3 (75 μM, independent of STIM1) is “robust current stimulation”. Besides, in the assay with Orai3, the “effect on over-expressed Orai3” value is reported as “robustly stimulated”.

`Cc1nnsc1C(=O)Nc1ccc(-n2nc(C(F)(F)F)cc2C(F)(F)F)cc1` [BTP2]: the “effect on interleukin-2 (IL-2) production in lymphocytes” value in assay [1] was “potently blocks”.

With `CC/C(=C(/CC)c1ccc(O)cc1)c1ccc(O)cc1` [DES, diethylstilbestrol, reference compound], the “time to full blockade of STIM1-activated Orai1 currents” value on STIM1/Orai1 currents (10 μM (Fig. 2B)) is on record as at most 50 s. Also, the “inhibition of maximally activated STIM1/Orai1 currents” value against STIM1/Orai1 currents (10 μM) is “full and rapid blockade”. In addition, in [2], the “block of CRAC/SOC currents in RBL cells” value is recorded as “effective block”.

Consider `O=C(Nc1ccn(Cc2ccccc2Oc2ccccc2)n1)c1c(F)cccc1F` [GSK-5503A, 2,6-difluoro-N-(1-(2-phenoxybenzyl)-1H-pyrazol-3-yl)benzamide], for which, on STIM1/Orai1 currents (10 μM), the “kinetics of Orai1 current inhibition, slower than La^3+” value was 2.5 fold and the “inhibition of maximally activated STIM1/Orai1 currents” value is “complete Orai1 current inhibition”. Moreover, the “recovery of Orai1 currents upon wash-out” value on STIM1/Orai1 currents is “not readily reversible”. Also, at STIM1/Orai3 currents, the “inhibition of maximally activated STIM1/Orai3 currents” value is “fully inhibited” and the “recovery of Orai3 currents upon wash-out” value is on record as “not readily reversible”.

Take `O=C(Nc1ccn(Cc2ccc(O)cc2C(F)(F)F)n1)c1c(F)cccc1F` [GSK-7975A, 2,6-difluoro-N-(1-(4-hydroxy-2-(trifluoromethyl)benzyl)-1H-pyrazol-3-yl)benzamide]: at STIM1/Orai1 currents, the “Hill coefficient, inhibition of Orai1 currents” value is listed as about 1 and the “recovery of Orai1 currents upon wash-out” value is reported as “not readily reversible”. In addition, the “effect on Ca^2+-induced fast inactivation of STIM1/Orai1” value at STIM1/Orai1 currents (3 μM (Suppl. Fig. 1)) was “did not significantly increase inactivation”. Also, the “inhibition of CRAC currents upon intracellular application” value against STIM1/Orai1 currents (10 μM intracellular application, data not shown) is listed as “slight inhibition”. For the same compound, at STIM1/Orai1 currents (10 μM, Na^+ as main charge carrier), the “inhibition of STIM1/Orai1 monovalent currents in divalent free (DVF) solution” value was “fully blocked”. For the same compound, on STIM1/Orai1 currents (10 μM), the “kinetics of Orai1 current inhibition, slower than La^3+” value is given as 2.5 fold and the “inhibition of maximally activated STIM1/Orai1 currents” value is listed as “complete Orai1 current inhibition”. This compound came in with an IC50 on CaV1.2 (L-type) of about 8 µM. In assay [3], the “effect on FRET increase (STIM1 oligomerization) upon store-depletion” value was “unaffected”. Further, in the assay on human lung mast cells, the “Ca^2+ influx in human lung mast cells” value is “significantly reduced” and the “release of inflammatory mediators from human lung mast cells” value was “significantly reduced”. In addition, the “inhibition of TRPV6 currents” value against rat-TRPV6 channels is “completely inhibited”. Moreover, the “inhibition of L-type Ca^2+ channel currents” value on L-type Ca^2+ channels was “moderate inhibition”. The “inhibition of maximally 2-APB stimulated Orai3 currents” value in assay [4] (10 μM, 75 μM 2-APB) is given as “totally ineffective”. In addition, the “inhibition of maximally 2-APB activated Orai3 currents” value in assay [4] (100 μM) is given as “full inhibition”. The inhibition at 50 µM in assay [4] (read-out: inhibition of maximally 2-APB activated Orai3 currents) stood at 50%. For the same compound, in the assay with HEK293 cells (10 μM pre-incubation, stimulation by carbachol (CCH) or BHQ), the “amount of Ca^2+ released from ER stores” value is on record as “not markedly altered”. In addition, in the assay with HEK293 cells (pre-incubation with 10 μM, Fura-2), the “inhibition of endogenous store-operated Ca^2+ entry of HEK293 cells” value is given as “substantially inhibited”. Further, the “effect on FRET plateau representing STIM1/Orai1 interaction” value in [5] was “did not significantly alter”. Moreover, in assay [6], the “inhibition of RBL CRAC currents” value is “fully blocked”. The “inhibition of STIM1-activated Orai1 E106D currents” value on STIM1/Orai1 E106D (10 μM) is listed as “no inhibition”. In addition, on STIM1/Orai1 E106D (100 μM), the “inhibition of STIM1-mediated Orai1 E106D currents” value was “substantially but not fully restored the inhibitory effect”. Besides, in assay [7], the “inhibition of STIM1-activated Orai1 D110/112/114A currents” value is on record as “substantial inhibition almost comparable to that of wild-type Orai1”. For the same compound, on STIM1/Orai3 currents, the “Hill coefficient, inhibition of Orai3 currents” value is about 1; the “inhibition of maximally activated STIM1/Orai3 currents” value was “fully inhibited”; the “recovery of Orai3 currents upon wash-out” value is “not readily reversible”.

As for `[La+3]` [La^3+, reference compound], at STIM1/Orai1 currents (10 μM), the “inhibition of maximally activated STIM1/Orai1 currents” value is given as “complete inhibition”. Besides, the “inhibition of TRPV6 currents” value at rat-TRPV6 channels is given as “fully blocked”. In addition, the “inhibition of L-type Ca^2+ channel currents” value at L-type Ca^2+ channels is recorded as “fully blocked”.

Turning to `COc1ccc(OC)c(-c2ccc(NC(=O)c3ccncc3F)cc2)c1` [Synta-66, N-(2′,5′-dimethoxy-[1,1′-biphenyl]-4-yl)-3-fluoroisonicotinamide, reference compound], the “inhibition of maximally activated STIM1/Orai1 currents” value against STIM1/Orai1 currents (10 μM) is reported as “reduced Orai1 currents”. The “interference with STIM1 clustering” value in assay [8] is listed as “does not interfere with STIM1 clustering”. For the same compound, in the assay on RBL mast cells, the IC50 is 1 to 3 µM. Further, the “inhibition of maximally activated STIM1/Orai3 currents” value at STIM1/Orai3 currents is “inhibited Orai3 currents at a similar rate to the GSK compounds”.
